Measurements from ChEMBL document CHEMBL1275308, “Synthesis, analgesic and anti-inflammatory evaluation of some novel quinazoline derivatives” (Eur J Med Chem, 2010).
Active and inactive are the calls of the source.

Assays:
Mus musculus [1] = test: Analgesic activity against heat induced nociception in Swiss albino mouse assessed as increase in latency at 100 mg/kg, po measured 60 mins post compound dose by hot plate method relative to pretreatment level; format: functional
Outline: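 Mice; test compounds and indomethacin, each at 100 mg/kg orally as a suspension in 1% carboxymethyl cellulose. Six groups of six animals, with a vehicle negative control. Reaction time recorded at 30 min, 1, 2 and 3 h after treatment, cut-off 10 s. Effect expressed as percentage of the pretreatment level. Values are means.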

Rattus norvegicus = test: Antiinflammatory activity in rat assessed as inhibition of formaldehyde-induced paw edema at 100 mg/kg, po qd for 4 days administered 1 hr before formaldehyde challenge measured 2 hrs post formaldehyde challenge relative to untreated control; format: functional
Outline: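 Rats dosed orally at 100 mg/kg once daily for 4 d, with an indomethacin reference and a vehicle control. Right hind paw volume measured by plethysmometer before challenge. 0.2 mL of 10% w/v formaldehyde injected subplantar 1 h after drug. Paw volume measured 1 and 2 h after injection. Results given as % inhibition versus control; means, ANOVA with Dunnett's test.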

Mus musculus [2] = test: Toxicity in mouse assessed as incidence of toxic symptoms at 500 mg/kg, po measured 24 hrs post dose; format: organism-based; set-up: dose 500 mg/kg, route oral; conditions: in vivo
Mus musculus [3] = test: Toxicity in mouse assessed as incidence of toxic symptoms at 1000 mg/kg, po measured 24 hrs post dose; format: organism-based; set-up: dose 1000 mg/kg, route oral; conditions: in vivo
Mus musculus [4] = test: Toxicity in mouse assessed as mortality at 500 mg/kg, po measured 24 hrs post dose; format: organism-based; set-up: dose 500 mg/kg, route oral; conditions: in vivo
Mus musculus [5] = test: Toxicity in mouse assessed as incidence of toxic symptoms at 750 mg/kg, po measured 24 hrs post dose; format: organism-based; set-up: dose 750 mg/kg, route oral; conditions: in vivo
Mus musculus [6] = test: Toxicity in mouse assessed as mortality at 1000 mg/kg, po measured 24 hrs post dose; format: organism-based; set-up: dose 1000 mg/kg, route oral; conditions: in vivo
Mus musculus [7] = test: Toxicity in mouse assessed as mortality at 750 mg/kg, po measured 24 hrs post dose; format: organism-based; set-up: dose 750 mg/kg, route oral; conditions: in vivo
Mus musculus [8] = test: Toxicity in mouse assessed as induction of urination at 500 to 1000 mg/kg, po measured within 24 hrs post dose; format: organism-based; set-up: dose 500-1000 mg/kg, route oral; conditions: in vivo
Mus musculus [9] = test: Toxicity in mouse assessed as induction of calmness at 500 to 1000 mg/kg, po measured within 24 hrs post dose; format: organism-based; set-up: dose 500-1000 mg/kg, route oral; conditions: in vivo
Mus musculus [10] = test: Toxicity in mouse assessed as induction of muscle relaxation at 500 to 1000 mg/kg, po measured within 24 hrs post dose; format: organism-based; set-up: dose 500-1000 mg/kg, route oral; conditions: in vivo
Mus musculus [11] = test: Toxicity in mouse assessed as induction of sedation at 500 to 1000 mg/kg, po measured within 24 hrs post dose; format: organism-based; set-up: dose 500-1000 mg/kg, route oral; conditions: in vivo

SMILES	Activity (Mus musculus [1])	inhibition in vivo at 100 mg/kg (Rattus norvegicus)	Activity (Mus musculus [2])	Activity (Mus musculus [3])	Activity (Mus musculus [4])	Activity (Mus musculus [5])	Activity (Mus musculus [6])	Activity (Mus musculus [7])	Activity (Mus musculus [8])	Activity (Mus musculus [9])	Activity (Mus musculus [10])	Activity (Mus musculus [11])
Clc1ccc(-c2nc(N3CCN(c4ccccc4)CC3)c3cc(I)ccc3n2)cc1	inactive	13.5%										
Ic1ccc2nc(-c3ccccc3)nc(N3CCC(c4ccccc4)CC3)c2c1	110.2%	82.5%	Non-toxic	Non-toxic	Non-toxic	Non-toxic	Non-toxic	Non-toxic	Toxic			
CN1CCN(c2nc(-c3ccccc3)nc3ccc(I)cc23)CC1	inactive	39.6%										
CN1CCN(c2nc(-c3ccc(Cl)cc3)nc3ccccc23)CC1	inactive	37%										
CC1CCN(c2nc(-c3ccc(Cl)cc3)nc3ccccc23)CC1	inactive	55.1%										
c1ccc(-c2nc(N3CCC(c4ccccc4)CC3)c3ccccc3n2)cc1	153.8%	85.3%	Non-toxic	Non-toxic	Non-toxic	Non-toxic	Non-toxic	Non-toxic				
CN1CCN(c2nc(-c3ccccc3)nc3ccc(Br)cc23)CC1	inactive	45%										
O=c1[nH]nc(C2CCN(c3nc(-c4ccccc4)nc4ccccc34)CC2)s1	81.5%	12.7%	Non-toxic	Non-toxic	Non-toxic	Non-toxic	Non-toxic	Non-toxic				
CC1CCN(c2nc(-c3ccccc3)nc3ccccc23)CC1	88%	69%										
CC1CCN(c2nc(-c3ccccc3)nc3ccc(I)cc23)CC1	85.7%	56.4%										
CC1CCN(c2nc(-c3ccc(Cl)cc3)nc3ccc(Br)cc23)CC1	85.2%	55.1%										
Clc1ccc(-c2nc(N3CCC(c4ccccc4)CC3)c3cc(Br)ccc3n2)cc1	106.1%	50%	Non-toxic	Non-toxic	Non-toxic	Non-toxic	Non-toxic	Non-toxic	Toxic			
Clc1ccc(-c2nc(N3CCC(c4ccccc4)CC3)c3ccccc3n2)cc1	87.3%	53.7%										
COc1ccc2c(c1)c(CC(=O)O)c(C)n2C(=O)c1ccc(Cl)cc1 [INDOMETHACIN]	97.5%	78.3%										
Ic1ccc2nc(-c3ccccc3)nc(N3CCN(c4ccccc4)CC3)c2c1	inactive	39.2%	Non-toxic	Non-toxic	Non-toxic	Non-toxic	Non-toxic	Non-toxic		Toxic	Toxic	Toxic
CC1CCN(c2nc(-c3ccccc3)nc3ccc(Br)cc23)CC1	inactive	57.8%										
Clc1ccc(-c2nc(N3CCN(c4ccccc4)CC3)c3cc(Br)ccc3n2)cc1	inactive	16.2%	Non-toxic	Non-toxic	Non-toxic	Non-toxic	Non-toxic	Non-toxic		Toxic	Toxic	Toxic
S=c1[nH]nc(C2CCN(c3nc(-c4ccccc4)nc4ccccc34)CC2)s1	88%	71.3%	Non-toxic	Non-toxic	Non-toxic	Non-toxic	Non-toxic	Non-toxic				
CC1CCN(c2nc(-c3ccc(Cl)cc3)nc3ccc(I)cc23)CC1	82.3%	45.8%										
Nc1nnc(C2CCN(c3nc(-c4ccccc4)nc4ccccc34)CC2)s1	83.2%	73%	Non-toxic	Non-toxic	Non-toxic	Non-toxic	Non-toxic	Non-toxic		Toxic	Toxic	Toxic
Brc1ccc2nc(-c3ccccc3)nc(N3CCN(c4ccccc4)CC3)c2c1	inactive	40.7%										
Clc1ccc(-c2nc(N3CCC(c4ccccc4)CC3)c3cc(I)ccc3n2)cc1	inactive	41.4%										
CN1CCN(c2nc(-c3ccc(Cl)cc3)nc3ccc(I)cc23)CC1	inactive	17%										
c1ccc(-c2nc(N3CCN(c4ccccc4)CC3)c3ccccc3n2)cc1	107.3%	77.4%	Non-toxic	Non-toxic	Non-toxic	Non-toxic	Non-toxic	Non-toxic	Toxic			
CN1CCN(c2nc(-c3ccccc3)nc3ccccc23)CC1	86.2%	45.2%										
CN1CCN(c2nc(-c3ccc(Cl)cc3)nc3ccc(Br)cc23)CC1	inactive	20%										
CCOC(=O)C1CCN(c2nc(-c3ccccc3)nc3ccccc23)CC1	98.5%	70.3%	Non-toxic	Non-toxic	Non-toxic	Non-toxic	Non-toxic	Non-toxic				
Clc1ccc(-c2nc(N3CCN(c4ccccc4)CC3)c3ccccc3n2)cc1	inactive	12.6%										
Brc1ccc2nc(-c3ccccc3)nc(N3CCC(c4ccccc4)CC3)c2c1	89.8%	57.6%	Non-toxic	Non-toxic	Non-toxic	Non-toxic	Non-toxic	Non-toxic				
